Data published in ChEMBL document CHEMBL3351375, “Propyphenazone-based analogues as prodrugs and selective cyclooxygenase-2 inhibitors” (ACS Med Chem Lett, 2014).
Active and inactive are the calls of the source. The calls are words filed in the database; no cut-off is given here.

Legend:
Liver carboxylesterase [1] = target: T1, Liver carboxylesterase (Sus scrofa, UniProt Q29550); assay: Prodrug conversion assessed as half life for porcine liver esterase-mediated prodrug conversion measured every 4 minutes for 100 mins by UV-visible absorption spectroscopy; type: ADME; conditions: pig, isolated protein
T1 sequence (Q29550 whole entry): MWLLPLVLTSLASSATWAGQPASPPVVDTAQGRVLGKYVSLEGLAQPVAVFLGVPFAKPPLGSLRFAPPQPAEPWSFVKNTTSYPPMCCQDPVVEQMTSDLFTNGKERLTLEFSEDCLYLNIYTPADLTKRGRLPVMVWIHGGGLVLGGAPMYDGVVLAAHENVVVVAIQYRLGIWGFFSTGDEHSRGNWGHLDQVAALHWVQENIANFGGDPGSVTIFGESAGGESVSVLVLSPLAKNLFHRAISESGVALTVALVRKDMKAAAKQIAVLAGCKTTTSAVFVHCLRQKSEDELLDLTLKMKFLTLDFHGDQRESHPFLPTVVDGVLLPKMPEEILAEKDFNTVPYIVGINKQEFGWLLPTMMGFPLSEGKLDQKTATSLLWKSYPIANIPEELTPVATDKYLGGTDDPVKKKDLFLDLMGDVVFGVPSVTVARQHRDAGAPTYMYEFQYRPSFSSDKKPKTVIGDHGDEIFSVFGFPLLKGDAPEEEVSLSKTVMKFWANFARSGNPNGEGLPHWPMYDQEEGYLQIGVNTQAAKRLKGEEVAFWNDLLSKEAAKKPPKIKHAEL
In short: (§1)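 Compound was incubated with porcine liver esterase at pH 7.5. UV–vis absorption spectra were recorded every 4 min for 100 min after esterase addition. Pseudo-first-order rate constants (s−1) were derived, and half-lives were calculated from them.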

Liver carboxylesterase [2] = target: T1, Liver carboxylesterase; assay: Prodrug conversion assessed as pseudo-first-order rate constant for porcine liver esterase-mediated prodrug conversion measured every 4 minutes for 100 mins by UV-visible absorption spectroscopy; type: ADME; conditions: pig, isolated protein; in short: as §1
[3] = target: T2, Prostaglandin G/H synthase 1 (Ovis aries, UniProt P05979); assay: Inhibition of purified ovine COX1 pre-treated for 1 hr before 10-acetyl-3,7-dihydroxyphenoxazin substrate addition in presence of porcine liver esterase by fluorescence assay
T2 sequence (P05979 whole entry): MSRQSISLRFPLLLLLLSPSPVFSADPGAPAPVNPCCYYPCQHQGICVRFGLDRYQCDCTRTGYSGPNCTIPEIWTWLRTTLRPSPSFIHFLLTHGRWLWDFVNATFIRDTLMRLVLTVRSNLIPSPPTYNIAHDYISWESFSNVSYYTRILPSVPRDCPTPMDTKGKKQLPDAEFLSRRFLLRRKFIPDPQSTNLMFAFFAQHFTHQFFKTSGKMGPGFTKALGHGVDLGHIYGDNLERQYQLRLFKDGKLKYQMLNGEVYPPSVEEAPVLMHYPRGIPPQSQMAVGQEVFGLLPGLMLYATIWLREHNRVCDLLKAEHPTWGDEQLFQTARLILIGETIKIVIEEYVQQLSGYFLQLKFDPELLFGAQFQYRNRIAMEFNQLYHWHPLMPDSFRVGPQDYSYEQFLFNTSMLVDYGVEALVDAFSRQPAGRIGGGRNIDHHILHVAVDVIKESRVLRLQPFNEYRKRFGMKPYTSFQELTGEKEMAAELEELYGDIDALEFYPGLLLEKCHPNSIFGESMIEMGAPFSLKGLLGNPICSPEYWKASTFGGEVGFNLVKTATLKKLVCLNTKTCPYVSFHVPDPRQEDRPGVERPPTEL
In short: (§2)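 COX1 (ovine) and COX2 (human recombinant) were inhibited, with compound tested both without and with porcine liver esterase added. IC50 (μM) and % inhibition at saturation were reported. COX1 was also tested at a single 160 μM concentration.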

[4] = target: T2, Prostaglandin G/H synthase 1; assay: Inhibition of purified ovine COX1 pre-treated for 1 hr before 10-acetyl-3,7-dihydroxyphenoxazin substrate addition in absence of porcine liver esterase by fluorescence assay
In short: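 COX1 (ovine) and COX2 (human recombinant) were inhibited, with compound tested both without and with porcine liver esterase added. IC50 (μM) and % inhibition at saturation were reported.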

Mus musculus [5] = assay: Analgesic activity in mouse assessed as protection against acetic acid-induced abdominal constriction dosed 1 hr before acetic acid challenge measured for 20 mins post acetic acid challenge
[6] = target: T3, Prostaglandin G/H synthase 2 (Homo sapiens, UniProt P35354); assay: Inhibition of human recombinant COX2 pre-treated for 1 hr before 10-acetyl-3,7-dihydroxyphenoxazin substrate addition in presence of porcine liver esterase by fluorescence assay; in short: as §2
T3 sequence (P35354 whole entry): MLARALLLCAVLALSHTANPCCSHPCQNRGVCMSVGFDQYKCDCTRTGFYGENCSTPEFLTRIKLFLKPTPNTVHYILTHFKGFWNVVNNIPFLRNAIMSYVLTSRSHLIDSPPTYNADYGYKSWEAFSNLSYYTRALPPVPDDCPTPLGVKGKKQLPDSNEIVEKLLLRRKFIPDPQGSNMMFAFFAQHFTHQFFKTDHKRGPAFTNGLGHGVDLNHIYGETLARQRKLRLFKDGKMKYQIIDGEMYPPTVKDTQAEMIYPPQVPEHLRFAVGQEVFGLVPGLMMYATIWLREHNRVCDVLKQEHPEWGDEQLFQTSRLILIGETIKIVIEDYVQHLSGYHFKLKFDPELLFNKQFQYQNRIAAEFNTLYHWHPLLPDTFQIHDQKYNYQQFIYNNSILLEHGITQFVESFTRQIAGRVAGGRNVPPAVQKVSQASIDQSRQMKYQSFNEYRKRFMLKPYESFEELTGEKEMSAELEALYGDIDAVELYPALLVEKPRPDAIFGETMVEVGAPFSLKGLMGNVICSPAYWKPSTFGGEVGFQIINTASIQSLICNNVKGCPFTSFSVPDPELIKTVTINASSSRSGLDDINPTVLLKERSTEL

[7] = target: T4, Prostaglandin G/H synthase 1 (Ovis aries) (UniProt P05979); assay: Inhibition of purified ovine COX1 at saturation drug level pre-treated for 1 hr before 10-acetyl-3,7-dihydroxyphenoxazin substrate addition in absence of porcine liver esterase by fluorescence assay; in short: as §2
T4 sequence (whole entry): T2 sequence (P05979 whole entry)

[8] = target: T4, Prostaglandin G/H synthase 1 (Ovis aries); assay: Inhibition of purified ovine COX1 at saturation drug level pre-treated for 1 hr before 10-acetyl-3,7-dihydroxyphenoxazin substrate addition in presence of porcine liver esterase by fluorescence assay; in short: as §2
Mus musculus [9] = assay: Anti-inflammatory activity in Swiss mouse model of carrageenan-induced paw edema assessed as reduction in paw swelling at 50 mg/kg, sc dosed 30 mins before carrageenan challenge measured at 2 to 4 hrs post carrageenan challenge by mercury plethysmometry; type: functional, organism-based; set-up: dose 50 mg/kg
In short: (§3)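 In a mouse carrageenan paw edema model, compounds were given subcutaneously as pretreatment before the carrageenan injection. Swelling of the injected paw was measured with a mercury plethysmometer at 1, 2, 3 and 4 h. Activity was expressed as reduction in swelling relative to control.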

Mus musculus [10] = assay: Anti-inflammatory activity in Swiss mouse model of carrageenan-induced paw edema assessed as reduction in paw swelling at 50 mg/kg, sc dosed 30 mins before carrageenan challenge measured at 1 to 4 hrs post carrageenan challenge by mercury plethysmometry; type: functional, organism-based; set-up: dose 50 mg/kg; in short: as §3
Mus musculus [11] = assay: Anti-inflammatory activity in Swiss mouse model of carrageenan-induced paw edema assessed as reduction in paw swelling at 50 mg/kg, sc dosed 30 mins before carrageenan challenge measured at 120 mins post carrageenan challenge by mercury plethysmometry; type: functional, organism-based; set-up: dose 50 mg/kg; in short: as §3
Mus musculus [12] = assay: Analgesic activity in mouse assessed as protection against acetic acid-induced abdominal constriction dosed with equimolar mixture of propyphenazone 1 hr before acetic acid challenge measured for 20 mins post acetic acid challenge

| SMILES | t1/2 (Liver carboxylesterase [1]) | K (Liver carboxylesterase [2]) [s⁻¹] | IC50 ([3]; read-out: IC50) [µM] | IC50 ([4]; read-out: IC50) [µM] | IC50 ([6]; read-out: IC50) [µM] | inhibition ([7]; concentration not given here) [%] | inhibition ([8]; concentration not given here) [%] | Activity (Mus musculus [5]) [%] | inhibition (Mus musculus [9]) | Anti-inflammatory activity (Mus musculus [10]) | further results |
| --- | --- | --- | --- | --- | --- | --- | --- | --- | --- | --- | --- |
| CC(C)c1c(COC(=O)Cc2ccccc2Nc2c(Cl)cccc2Cl)n(C)n(-c2ccccc2)c1=O | 11.5 min | 0.001 | 0.25 | 7.1 | 9.9 | 29 | 100 | 87 | Active |  |  |
| CC(C)c1c(CN(C)CCc2ccccn2)n(C)n(-c2ccccc2)c1=O | Stable |  | 24 | 24 |  | 43 | 43 | 45 |  | inactive | IC50 [6]: Not Active |
| Cc1c(NCc2c(C(C)C)c(=O)n(-c3ccccc3)n2C)c(=O)n(-c2ccccc2)n1C [BISFENAZONE] | Stable |  |  |  |  |  |  | 100 |  |  | inhibition (Mus musculus [11]): Active; IC50 [3]: Not Active; IC50 [4]: Not Active; inhibition [7]: inactive; inhibition [8]: inactive |
| CC(C)Cc1ccc(C(C)C(=O)O)cc1 (stereo unspecified) |  |  |  |  |  |  |  |  |  | Active |  |
| CC(C)Cc1ccc(C(C)C(=O)OCc2c(C(C)C)c(=O)n(-c3ccccc3)n2C)cc1 (stereo unspecified) | 28.8 min | 0.0004 | 4.7 |  | 1.3 |  | 100 | 95 | Active |  | IC50 [4]: Not Active; inhibition [7]: inactive |
| Cc1c(C(C)C)c(=O)n(-c2ccccc2)n1C [PROPYPHENAZONE] |  |  |  |  |  |  |  | 45 |  | inactive |  |
| Cc1c(N)c(=O)n(-c2ccccc2)n1C [AMPYRONE] |  |  |  | 26 |  | 100 |  | 45 |  |  | Activity (Mus musculus [12]): 35% |

The next lines start with results.

| t1/2 (Liver carboxylesterase [1]) | K (Liver carboxylesterase [2]) [s⁻¹] | IC50 ([3]; read-out: IC50) [µM] | IC50 ([4]; read-out: IC50) [µM] | IC50 ([6]; read-out: IC50) [µM] | inhibition ([7]; concentration not given here) [%] | inhibition ([8]; concentration not given here) [%] | SMILES | Activity (Mus musculus [5]) [%] | inhibition (Mus musculus [9]) | Anti-inflammatory activity (Mus musculus [10]) | further results |
| --- | --- | --- | --- | --- | --- | --- | --- | --- | --- | --- | --- |
|  |  |  |  |  | 100 |  | O=C(O)Cc1ccccc1Nc1c(Cl)cccc1Cl [DICLOFENAC] | 63 |  | Active |  |
|  |  |  | 0.8 |  | 100 |  | CC(C(=O)O)c1cccc(C(=O)c2ccccc2)c1 (stereo unspecified) [KETOPROFEN] | 66 |  | Active |  |
| 38.5 min | 0.0003 | 0.48 | 0.2 | 2.2 | 43 | 100 | CC(C)c1c(COC(=O)C(C)c2cccc(C(=O)c3ccccc3)c2)n(C)n(-c2ccccc2)c1=O (stereo unspecified) | 73 | Active |  |  |
